Test results: ChEMBL document CHEMBL1221390, “Withaferin A, a cytotoxic steroid from Vassobia breviflora, induces apoptosis in human head and neck squamous cell carcinoma” (J Nat Prod, 2010)
Active and inactive are the calls of the source. No cut-off for these calls is given here.

Tests used:
JMAR [1] = assay: Induction of apoptosis in human JMAR cells assessed as increase in non-viable necrotic cells at 5 uM after 24 hrs by FITC-conjugated annexin V and propidium iodide staining-based flow cytometry; type: functional, cell-based
Outline: (§1)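 Cells given 5.0 μM for 24 h, harvested, and co-stained at 1×10⁶ cells/mL with annexin V-FITC and PI. Annexin binding buffer added before flow cytometry. Annexin V only scored as early apoptosis, annexin V+PI as late apoptosis, PI only as necrosis. Triplicate; t-test.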

[2] = Induction of cell cycle arrest in human MDA1986 cells assessed as accumulation at subG0 phase at 3 uM after 24 hrs by flow cytometry; type: functional
Outline: (§2)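 Treated 24 h with 3.0 μM or DMSO vehicle. Cells trypsinized; 1×10⁶ washed in 0.9% NaCl and fixed 30 min at room temperature in cold 70% ethanol/0.9% NaCl. Stained with PI (50 μg/mL in PBS) 30 min, then DNase-free RNase (1 mg/mL) 30 min. Phase distribution (sub-G0, G0/G1, S, G2/M) by flow cytometry.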

JHU011 [3] = assay: Induction of apoptosis in human JHU011 cells assessed as mild increase in late apoptotic cells at 5 uM after 24 hrs by FITC-conjugated annexin V and propidium iodide staining-based flow cytometry; type: functional, cell-based; outline: as §1
[4] = molecular target: T1, Mitogen-activated protein kinase; ERK1/ERK2 (Homo sapiens) (UniProt P27361+P28482); assay: Inhibition of ERK1/2 phosphorylation in human JMAR cells assessed as effect on total protein level at 0.1 to 5 uM after 24 hrs by Western blot analysis; type: cell-based
Outline: (§3)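 Increasing concentrations for 24 h. NP-40 lysates (with NaF and orthovanadate) cleared at 14,000 × g, equal protein separated by SDS-PAGE and blotted. Probed for phospho-Akt (Ser473), total Akt, phospho-ERK1/2 and total ERK; β-actin loading control. Primary antibody overnight at 4 °C, HRP secondary 1 h.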

[5] = molecular target: RAC-alpha serine/threonine-protein kinase (Homo sapiens) (UniProt P31749); assay: Inhibition of Akt in human JMAR cells assessed as decrease in total protein level at 0.1 to 5 uM after 24 hrs by Western blot analysis; type: cell-based; outline: as §3
[6] = molecular target: RAC-alpha serine/threonine-protein kinase (Homo sapiens) (UniProt P31749); assay: Inhibition of Akt phosphorylation in human MDA1986 cells after 24 hrs by Western blot analysis; type: cell-based; outline: as §3
Homo sapiens [7] = species on record: Homo sapiens; assay: Induction of apoptosis in human MDA1986 cells assessed as decrease in procaspase-3 level at 1 to 6 uM after 24 hrs by Western blot analysis; type: functional, cell-based
Outline: (§4)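 Cells exposed to increasing concentrations for 24 h, lysed in NP-40/Tris pH 7.5 buffer with protease inhibitors, NaF and orthovanadate. Equal protein run on SDS-PAGE, transferred to nitrocellulose. Probed overnight at 4 °C for uncleaved caspase 3 (pro-form) and uncleaved/cleaved PARP; HRP secondary 1 h at room temperature.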

UM-SCC2 [8] = assay: Induction of apoptosis in human UM-SCC2 cells assessed as increase in late non-viable necrotic cells at 5 uM after 24 hrs by FITC-conjugated annexin V and propidium iodide staining-based flow cytometry; type: functional, cell-based; outline: as §1
[9] = Cytotoxicity against human JMAR cells after 72 hrs by MTS assay; type: functional, cell-based
Outline: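 Cells seeded at 2×10³ per well, grown 24 h, then given serial concentrations (DMSO stock diluted in medium; vehicle controls <0.1% v/v DMSO) for 72 h. MTS added, 3 h at 37 °C, 5% CO₂, absorbance at 490 nm. Viability as fraction of medium-only control; IC50 from viability–concentration curves; triplicate, means of three independent experiments. Cisplatin positive control.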

[10] = molecular target: RAC-alpha serine/threonine-protein kinase (Homo sapiens) (UniProt P31749); assay: Inhibition of Akt phosphorylation in human UM-SCC2 cells after 24 hrs by Western blot analysis; type: cell-based; outline: as §3
JMAR [11] = assay: Induction of apoptosis in human JMAR cells assessed as decrease in procaspase-3 level at 1 to 6 uM after 24 hrs by Western blot analysis; type: functional, cell-based; outline: as §4
UM-SCC2 [12] = assay: Induction of apoptosis in human UM-SCC2 cells assessed as induction of PRAP cleavage after 24 hrs by Western blot analysis; type: functional, cell-based; outline: as §4
[13] = Induction of cell cycle arrest in human MDA1986 cells assessed as accumulation at G2/M phase at 3 uM after 24 hrs by flow cytometry; type: functional; outline: as §2
Homo sapiens [14] = species on record: Homo sapiens; assay: Induction of apoptosis in human MDA1986 cells assessed as increase in early apoptotic cells at 5 uM after 24 hrs by FITC-conjugated annexin V and propidium iodide staining-based flow cytometry; type: functional, cell-based; outline: as §1
[15] = molecular target: RAC-alpha serine/threonine-protein kinase (Homo sapiens) (UniProt P31749); assay: Inhibition of Akt phosphorylation in human JMAR cells after 24 hrs by Western blot analysis; type: cell-based; outline: as §3
UM-SCC2 [16] = assay: Induction of apoptosis in human UM-SCC2 cells assessed as increase in early apoptotic cells at 5 uM after 24 hrs by FITC-conjugated annexin V and propidium iodide staining-based flow cytometry; type: functional, cell-based; outline: as §1
JHU011 [17] = assay: Induction of apoptosis in human JHU011 cells assessed as decrease in procaspase-3 level at 1 to 6 uM after 24 hrs by Western blot analysis; type: functional, cell-based; outline: as §4
[18] = molecular target: T1, Mitogen-activated protein kinase; ERK1/ERK2 (Homo sapiens); assay: Inhibition of ERK1/2 phosphorylation in human MDA1986 cells at 0.1 to 5 uM after 24 hrs by Western blot analysis; type: cell-based; outline: as §3
JMAR [19] = assay: Induction of apoptosis in human JMAR cells assessed as increase in early apoptotic cells at 5 uM after 24 hrs by FITC-conjugated annexin V and propidium iodide staining-based flow cytometry; type: functional, cell-based; outline: as §1
Homo sapiens [20] = species on record: Homo sapiens; assay: Induction of apoptosis in human MDA1986 cells assessed as increase in late apoptotic cells at 5 uM after 24 hrs by FITC-conjugated annexin V and propidium iodide staining-based flow cytometry; type: functional, cell-based; outline: as §1
Homo sapiens [21] = species on record: Homo sapiens; assay: Induction of apoptosis in human MDA1986 cells assessed as induction of PRAP cleavage at 1 to 6 uM after 24 hrs by Western blot analysis; type: functional, cell-based; outline: as §4
[22] = molecular target: RAC-alpha serine/threonine-protein kinase (Homo sapiens) (UniProt P31749); assay: Inhibition of Akt in human UM-SCC2 cells assessed as decrease in total protein level at 0.1 to 5 uM after 24 hrs by Western blot analysis; type: cell-based; outline: as §3
[23] = molecular target: T1, Mitogen-activated protein kinase; ERK1/ERK2 (Homo sapiens); assay: Inhibition of ERK1/2 phosphorylation in human JHU011 cells assessed as effect on total protein level at 0.1 to 5 uM after 24 hrs by Western blot analysis; type: cell-based; outline: as §3
JMAR [24] = assay: Induction of apoptosis in human JMAR cells assessed as increase in late apoptotic cells at 5 uM after 24 hrs by FITC-conjugated annexin V and propidium iodide staining-based flow cytometry; type: functional, cell-based; outline: as §1

RAC-alpha serine/threonine-protein kinase (Homo sapiens), sequence (P31749 whole entry): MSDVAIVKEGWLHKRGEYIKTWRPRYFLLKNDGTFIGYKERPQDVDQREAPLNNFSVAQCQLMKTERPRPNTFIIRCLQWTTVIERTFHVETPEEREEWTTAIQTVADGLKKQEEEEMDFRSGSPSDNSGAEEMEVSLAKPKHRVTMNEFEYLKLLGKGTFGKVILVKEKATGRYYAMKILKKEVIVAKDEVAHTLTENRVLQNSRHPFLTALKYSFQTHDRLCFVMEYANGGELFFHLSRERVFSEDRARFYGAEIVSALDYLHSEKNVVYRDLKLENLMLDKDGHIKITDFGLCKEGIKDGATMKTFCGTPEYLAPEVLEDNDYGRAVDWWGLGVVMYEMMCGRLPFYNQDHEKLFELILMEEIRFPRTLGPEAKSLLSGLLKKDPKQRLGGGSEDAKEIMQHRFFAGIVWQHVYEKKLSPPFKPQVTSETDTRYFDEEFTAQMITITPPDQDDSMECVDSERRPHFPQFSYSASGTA
T1 sequence (P27361 whole entry, looked up): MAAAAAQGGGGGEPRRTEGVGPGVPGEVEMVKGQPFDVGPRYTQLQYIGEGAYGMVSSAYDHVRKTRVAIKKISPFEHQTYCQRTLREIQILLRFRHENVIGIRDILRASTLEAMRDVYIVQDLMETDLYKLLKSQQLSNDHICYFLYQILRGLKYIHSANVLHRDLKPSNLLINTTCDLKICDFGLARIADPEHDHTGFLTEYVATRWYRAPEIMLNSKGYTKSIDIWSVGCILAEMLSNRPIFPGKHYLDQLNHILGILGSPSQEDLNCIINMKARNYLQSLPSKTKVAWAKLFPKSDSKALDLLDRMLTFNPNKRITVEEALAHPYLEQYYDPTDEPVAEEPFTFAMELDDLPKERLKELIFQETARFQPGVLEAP
T1 sequence (P28482 whole entry, looked up): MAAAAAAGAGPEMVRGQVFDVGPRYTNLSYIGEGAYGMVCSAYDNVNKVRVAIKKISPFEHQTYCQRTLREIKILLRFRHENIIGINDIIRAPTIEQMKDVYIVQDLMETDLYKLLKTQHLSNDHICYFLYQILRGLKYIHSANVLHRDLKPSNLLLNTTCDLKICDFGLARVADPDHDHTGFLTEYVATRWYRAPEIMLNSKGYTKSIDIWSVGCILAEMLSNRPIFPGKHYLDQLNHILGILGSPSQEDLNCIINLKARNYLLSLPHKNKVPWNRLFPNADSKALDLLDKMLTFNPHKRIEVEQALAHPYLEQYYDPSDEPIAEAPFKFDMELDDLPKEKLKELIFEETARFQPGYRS

SMILES: CC1=C(CO)C(=O)O[C@@H]([C@@H](C)[C@H]2CC[C@H]3[C@@H]4C[C@H]5O[C@]56[C@@H](O)C=CC(=O)[C@]6(C)[C@H]4CC[C@]23C)C1 [WITHAFERIN A]
- Activity (JMAR [1]): Active
- Activity [2]: 8%
- Activity (JHU011 [3]): Active
- inhibition [4]: inactive
- inhibition [5]: Active
- inhibition [6]: Dose-dependent effect
- Activity (Homo sapiens [7]): Active
- Activity (UM-SCC2 [8]): Active
- IC50 [9]: 2 µM
- inhibition [10]: Dose-dependent effect
- Activity (JMAR [11]): Active
- Activity (UM-SCC2 [12]): Dose-dependent effect
- Activity [13]: 49%
- Activity (Homo sapiens [14]): inactive
- inhibition [15]: Dose-dependent effect
- Activity (UM-SCC2 [16]): Active
- Activity (JHU011 [17]): Active
- inhibition [18]: inactive
- Activity (JMAR [19]): Active
- Activity (Homo sapiens [20]): inactive
- Activity (Homo sapiens [21]): Active
- inhibition [22]: Active
- inhibition [23]: inactive
- Activity (JMAR [24]): Active
